Like-named read-outs stand apart in the source and are kept apart here.
Key:
[1] = assay type: physicochemical, Rhodnius prolixus
Procedure, shortened: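 Recombinant nitrophorin refolded from inclusion bodies, reconstituted with excess hemin at pH 7.5, then purified by size-exclusion at pH 5.0. ¹H{¹⁵N} HSQC spectra recorded across pH: 0.2 mM protein at pH 5.0, 5.5 and 6.0; 0.8 mM at pH 6.5. pH 6.5 peaks assigned from pH 7.3 assignments, following cross-peaks through intermediate spectra. NO-bound sample run at 3.7 mM and after dilution to 0.88 mM.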

[2] = Size-exclusion FPLC retention of nitrophorins, mutants and ligand complexes; assay type: physicochemical, Rhodnius prolixus; conditions: pH 5.0
Procedure, shortened: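 Analytical run on Superdex75 at 4 °C in 100 mM sodium acetate, NaCl added to 220 mM total ionic strength. Protein at 1 mM was run at pH 5.0, 5.25, 5.5 and 5.75. Separately, protein from 1 to 0.025 mM was run at pH 5.0. Elution position compared with molecular weight standards.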

[3] = cited from earlier work
[4] = Stopped-flow kinetics of release of NO from the nitrophorins; assay type: binding, Rhodnius prolixus; conditions: for NO Kd (NO dissociation): 5–10 μM in 100 mM sodium phosphate buffer
Procedure, shortened: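 Stopped-flow measurement of NO release from NO-bound nitrophorins with native or M0-bearing N-termini. Dissociation Kd obtained at pH 5.0 and 7.5 in dilute solution, 5–10 μM protein in 100 mM sodium phosphate buffer.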

Kd for the loss of NO from NP4, times that from NP1 ([4]; pH 5.0): 0.6
NO Kd (NO dissociation) ([4]; pH 5.0): 0.020 ± 0.003 s^–1
Kd for the loss of NO from NP4, times that of NP1 ([4]; pH 7.5): 1.4
NO Kd (NO dissociation) ([4]; pH 7.5): 1.60 ± 0.11 s^–1
B1: NP4: NO-carrying heme protein from the salivary glands of Rhodnius prolixus, recombinant, N-terminus ACTK... (protein)
chain: ACTKNAIAQTGFNKDKYFNGDVWYVTDYLDLEPDDVPKRYCAALAAGTASGKLKEALYHYDPKTQDTFYDVSELQVESLGKYTANFKKVDKNGNVKVAVTAGNYYTFTVMYADDSSALIHTCLHKGNKDLGDLYAVLNRNKDAAAGDKVKSAVSAATLEFSKFISTKENNCAYDNDSLKSLLTK
monomer in 1H{15N} HSQC spectrum ([1]; pH 5.0, 0.2 mM): some monomer present
oligomeric state in solution ([1]; pH 5.6, 0.5 mM, absence of NO): mainly monomeric
dimer in 1H{15N} HSQC spectrum ([1]; pH 6.5, 0.8 mM): not detectable
state of the dimer ([1]; pH 7.3, 3.7 mM, absence of NO): completely dissociated to monomer
monomer or dimer on the size-exclusion column ([2]; 1 mM): pure dimer
monomer or dimer on the size-exclusion column ([2]; serial dilution to 0.025 mM): fairly pure monomer
NO Kd (NO dissociation) ([3]; column pH 7.5, measured at pH 8.0 rather than pH 7.5 (footnote a)): 2.6 ± 0.1 ^a s^–1
NO Kd (NO dissociation) ([3]; pH 5.0, ref 17): 0.14 ± 0.01 s^–1

— publication PMC4303305 (Biochemistry, 2014)
